Experimental data reported in ChEMBL document CHEMBL3526153, “Metabolism of gambogic acid in rats: a rare intestinal metabolic pathway responsible for its final disposition” (Drug Metab Dispos, 2011).

Tests used:
[1] = Drug level in intestine (unknown origin) treated with gambogic acid; type: ADME, tissue-based
Outline: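 Intestinal contents from undosed rats homogenized in 5 mL water. 100 μL of 1.0 mg/mL GA solution added, incubated about 24 h at 37 °C, duplicate. 1.0 mL extracted with ethyl acetate. LC-MS/MS with negative ESI, SIM at m/z 709.3 plus full and product-ion scans, acetonitrile gradient 50–90%.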

[2] = Retention time of the compound in Sprague-Dawley rat feces treated with gambogic acid at 4 mg/kg, iv measured over 24 hrs by LC-DAD-MS/MS analysis; type: ADME, organism-based; design: dose 4 mg/kg, route intravenous; details: in vivo
Outline: (§1)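 SD rats (250 ± 20 g), n=4, given GA 4 mg/kg i.v. via tail vein in 2 mL; feces pooled 0–24 h and stored at −20 °C. Feces (0.6 g) homogenized in 50% acetonitrile, sonicated, centrifuged, filtered, then ethyl acetate extraction. Analysed by C18 LC-DAD-MS/MS (gradient 38–80% acetonitrile, 10 mM ammonium acetate, 40 °C), negative ESI.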

[3] = Drug level in Sprague-Dawley rat gut treated with gambogic acid at 4 mg/kg, iv; type: ADME, organism-based; design: dose 4 mg/kg, route intravenous; details: in vivo
[4] = Drug level in PBS buffer treated with gambogic acid at 50 uM preincubated for 10 mins followed by NADPH addition measured after 1 hr by LC-DAD-MS/MS analysis in absence of liver microsomes; type: physicochemical
Outline: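 Control incubation with no microsomes: GA 50 μM (added in 5.0 μL acetonitrile) in 0.1 M PBS pH 7.4, 1.0 mL, preincubated 10 min at 37 °C with shaking. NADPH added to 6.0 mM final, then 1 h at 37 °C, duplicate. Stopped with ice-cold acetonitrile, centrifuged, supernatant dried under N2, reconstituted in mobile phase. LC-MS/MS with negative ESI, isocratic 65% acetonitrile.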

[5] = Retention time of the compound in Sprague-Dawley rat bile treated with gambogic acid at 4 mg/kg, iv measured over 24 hrs by LC-DAD-MS/MS analysis; type: ADME, organism-based; design: dose 4 mg/kg, route intravenous; details: in vivo
Outline: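 SD rats, n=4, bile-duct cannulated under chloral hydrate and allowed 1 h recovery. GA 4 mg/kg i.v.; bile collected on ice, pooled 0–24 h. C18 LC-DAD-MS/MS at 0.25 mL/min with acetonitrile gradient (38% to 80%) in 10 mM ammonium acetate, 40 °C, negative ESI.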

[6] = Drug level in rat liver microsomes assessed as CYP450-mediated compound formation treated with gambogic acid at 50 uM preincubated for 10 mins followed by NADPH addition measured after 1 hr by LC-DAD-MS/MS analysis; type: ADME
Outline: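 GA 50 µM with rat liver microsomes 1.0 mg/mL in 0.1 M PBS pH 7.4, pre-incubated 10 min at 37 °C. Started with NADPH (6.0 mM final) and run 1 h at 37 °C. Controls lacked NADPH or microsomes; duplicate. Stopped with ice-cold acetonitrile, centrifuged, supernatant dried and reconstituted. Isocratic LC (65% acetonitrile), negative-ion ESI MS/MS.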

Plasma = experiment: Drug level in Sprague-Dawley rat plasma treated with gambogic acid at 4 mg/kg, iv measured over 4 hrs by LC-DAD-MS/MS analysis; type: ADME, organism-based; design: dose 4 mg/kg, route intravenous; details: in vivo
Outline: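 Six SD rats given GA 4 mg/kg i.v. via tail vein. Tail blood taken into heparin at 0.033–4 h; plasma separated at 3000 × g, 4 °C, and pooled 0–4 h. 1 mL extracted with 4 mL ethyl acetate, dried, reconstituted. Isocratic 68% acetonitrile, LC-MS/MS in negative ESI.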

[7] = Drug level in Sprague-Dawley rat feces treated with gambogic acid at 4 mg/kg, iv measured over 24 hrs by LC-DAD-MS/MS analysis; type: ADME, organism-based; design: dose 4 mg/kg, route intravenous; details: in vivo; outline: as §1

Drug metabolism [1]	Retention_time [2] [min]	Drug metabolism [3]	Drug metabolism [4]	Retention_time [5] [min]	Drug metabolism [6]	Drug metabolism (Plasma)	Drug metabolism [7]	SMILES
metabolite_detected	19.4	metabolite_detected	–	–	–	–	–	CC(C)=CCC[C@]1(C)C=Cc2c(O)c3c(c(CC=C(C)C)c2O1)O[C@]12C(C3=O)[C@@H](S(=O)(=O)O)[C@@H]3C[C@H]1C(C)(C)O[C@@]2(C/C=C(/C)C(=O)O)C3=O (some centres not stated)
metabolite_detected	16.9	metabolite_detected	–	–	–	–	–	CC(C)=CCC[C@]1(C)C=Cc2c(O)c3c(c(CC=C(C)C)c2O1)O[C@]12C(C3=O)[C@H](S(=O)(=O)O)[C@@H]3C[C@H]1C(C)(C)O[C@@]2(C/C=C(/C)C(=O)O)C3=O (some centres not stated)
–	–	–	metabolite_detected	39.5	metabolite_detected	metabolite_detected	metabolite_detected	CC(C)=CCC[C@]1(C)C=Cc2c(O)c3c(c(CC=C(C)C)c2O1)O[C@]12C(C3=O)C(O)[C@@H]3C[C@H]1C(C)(C)O[C@@]2(C/C=C(/C)C(=O)O)C3=O (some centres not stated)
–	–	–	–	38.7	–	–	–	CC(C)=CCC[C@]1(C)C=Cc2c(O)c3c(c(CC=C(C)C)c2O1)O[C@]12C(C3=O)C(O[C@@H]3O[C@H](CO)[C@@H](O)[C@H](O)[C@H]3O)[C@@H]3C[C@H]1C(C)(C)O[C@@]2(C/C=C(/C)C(=O)O)C3=O (some centres not stated)
